The source made the active and inactive calls. The calls are words filed in the database; no cut-off is given here.
Assays:
[1] = molecular target: T1, Bromodomain-containing protein 4 (Homo sapiens, UniProt O60885); assay: Inhibition of BRD4-BD1 (unknown origin) incubated for 1 hr by AlphaScreen biotin-JQ1 competition assay
[2] = molecular target: T2, Serine/threonine-protein kinase PLK1 (Homo sapiens, UniProt P53350); assay: Inhibition of human recombinant PLK1 by Z-Lyte assay
[3] = molecular target: Bromodomain testis-specific protein (Homo sapiens, UniProt Q58F21); assay: Inhibition of BRDT-BD1 (unknown origin) incubated for 1 hr by AlphaScreen biotin-JQ1 competition assay
Outline: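 BD protein at 40 nM, Ni-coated acceptor and streptavidin donor beads each 25 μg/mL. Buffer 50 mM HEPES, 150 mM NaCl, 0.1% BSA, 0.01% Tween20, pH 7.5. Compounds delivered in DMSO. Run under low light, read after 1 h at room temperature.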

Homo sapiens = organism: Homo sapiens; assay: Selectivity index, ratio of IC50 for inhibition of BRD4-BD1 (unknown origin) to IC50 for human recombinant PLK1
[4] = molecular target: Serine/threonine-protein kinase PLK2 (Homo sapiens) (UniProt Q9NYY3); assay: Inhibition of human PLK2 expressed in mammalian expression system assessed as remaining enzyme activity at 1 uM
Outline: (§1)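 Single-concentration binding panel at 1 uM: BROMOscan (32 bromodomains) and KINOMEscan (468 kinases) competition-binding platforms. Reported as % of DMSO control.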

[5] = molecular target: Serine/threonine-protein kinase PLK3 (Homo sapiens) (UniProt Q9H4B4); assay: Inhibition of human PLK3 expressed in mammalian expression system assessed as remaining enzyme activity at 1 uM; outline: as §1
[6] = molecular target: T1, Bromodomain-containing protein 4; assay: Inhibition of human BRD4-BD1 expressed in bacterial expression system assessed as remaining activity at 1 uM; outline: as §1
[7] = molecular target: T2, Serine/threonine-protein kinase PLK1; assay: Inhibition of human PLK1 expressed in mammalian expression system assessed as remaining enzyme activity at 1 uM; outline: as §1
MOLM-13 = assay: Induction of cell cycle arrest in human MOLM13 assessed as accumulation at G1/G2 phase at 1 uM incubated for 24 hrs by propidium iodide staining based flow cytometry; assay type: functional
Outline: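 MOLM13 cells exposed to 1 μM compound for 24 h, then harvested, stained with propidium iodide and PI fluorescence measured on a flow cytometer for cell-cycle distribution.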

T2 sequence (P53350 whole entry): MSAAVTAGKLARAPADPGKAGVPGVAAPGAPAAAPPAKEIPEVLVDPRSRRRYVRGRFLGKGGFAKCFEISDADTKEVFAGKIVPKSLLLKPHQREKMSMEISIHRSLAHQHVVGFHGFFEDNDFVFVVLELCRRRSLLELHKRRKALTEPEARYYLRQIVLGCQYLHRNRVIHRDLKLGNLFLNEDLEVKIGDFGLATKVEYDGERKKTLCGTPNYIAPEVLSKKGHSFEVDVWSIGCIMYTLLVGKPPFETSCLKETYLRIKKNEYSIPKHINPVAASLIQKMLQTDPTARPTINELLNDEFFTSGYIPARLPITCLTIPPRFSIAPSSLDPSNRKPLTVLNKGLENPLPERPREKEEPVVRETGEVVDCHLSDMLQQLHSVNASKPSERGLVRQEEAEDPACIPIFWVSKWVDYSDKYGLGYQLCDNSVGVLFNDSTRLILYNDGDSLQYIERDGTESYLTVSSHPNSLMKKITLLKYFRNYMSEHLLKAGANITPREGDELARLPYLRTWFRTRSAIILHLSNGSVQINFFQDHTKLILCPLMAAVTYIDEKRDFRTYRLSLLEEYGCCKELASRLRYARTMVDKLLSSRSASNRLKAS
Chain of Serine/threonine-protein kinase PLK3 (Homo sapiens) (Q9H4B4 whole entry, looked up): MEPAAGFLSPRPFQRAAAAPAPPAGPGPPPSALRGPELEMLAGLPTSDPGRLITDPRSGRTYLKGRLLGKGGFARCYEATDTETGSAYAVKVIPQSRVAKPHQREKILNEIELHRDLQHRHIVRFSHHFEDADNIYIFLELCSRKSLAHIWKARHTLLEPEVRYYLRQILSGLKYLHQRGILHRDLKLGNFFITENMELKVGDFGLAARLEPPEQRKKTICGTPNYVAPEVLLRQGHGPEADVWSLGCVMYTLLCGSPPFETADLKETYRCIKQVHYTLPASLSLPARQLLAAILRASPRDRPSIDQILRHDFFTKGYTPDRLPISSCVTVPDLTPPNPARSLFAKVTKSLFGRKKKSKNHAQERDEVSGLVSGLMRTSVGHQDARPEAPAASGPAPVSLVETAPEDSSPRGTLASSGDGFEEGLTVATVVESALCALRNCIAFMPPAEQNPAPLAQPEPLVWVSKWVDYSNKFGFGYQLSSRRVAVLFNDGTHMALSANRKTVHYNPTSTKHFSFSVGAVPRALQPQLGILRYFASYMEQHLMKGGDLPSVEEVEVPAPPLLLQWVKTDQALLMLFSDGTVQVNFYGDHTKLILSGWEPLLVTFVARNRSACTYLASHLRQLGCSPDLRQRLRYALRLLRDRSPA
Chain of Serine/threonine-protein kinase PLK2 (Homo sapiens) (Q9NYY3 whole entry, looked up): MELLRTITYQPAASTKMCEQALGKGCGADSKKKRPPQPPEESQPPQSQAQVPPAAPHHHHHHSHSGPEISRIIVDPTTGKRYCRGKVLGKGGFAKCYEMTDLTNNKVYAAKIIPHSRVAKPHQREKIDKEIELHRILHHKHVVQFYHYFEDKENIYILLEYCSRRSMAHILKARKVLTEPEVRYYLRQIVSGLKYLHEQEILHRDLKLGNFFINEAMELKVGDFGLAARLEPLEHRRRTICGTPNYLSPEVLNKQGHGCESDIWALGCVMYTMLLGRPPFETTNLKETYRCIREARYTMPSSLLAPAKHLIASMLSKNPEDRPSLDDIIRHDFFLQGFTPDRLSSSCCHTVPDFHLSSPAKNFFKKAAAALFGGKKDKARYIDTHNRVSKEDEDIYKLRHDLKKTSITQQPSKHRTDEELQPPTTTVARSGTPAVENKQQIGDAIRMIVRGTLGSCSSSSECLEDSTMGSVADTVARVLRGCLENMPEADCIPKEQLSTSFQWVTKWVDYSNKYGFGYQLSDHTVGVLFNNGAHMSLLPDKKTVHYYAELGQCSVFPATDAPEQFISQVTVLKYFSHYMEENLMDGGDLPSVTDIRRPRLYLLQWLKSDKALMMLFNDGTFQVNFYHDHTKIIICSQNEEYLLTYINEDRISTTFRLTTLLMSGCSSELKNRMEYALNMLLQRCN

IC50 [1] [nM] | IC50 [2] [nM] | IC50 [3] [nM] | Compound | further results
596 | 47 | 1950 | CCC[C@@H]1C(=O)N(C)c2cnc(Nc3ccc(C(=O)NC4CCN(C)CC4)cc3OC3CCCC3)nc2N1C1CCCC1 | –
690 | – | 3540 | CN1CCC(NC(=O)c2ccc(Nc3ncc4c(n3)N(C3CCCC3)CC(=O)N4C)c(OC3CCCC3)c2)CC1 | –
310 | 8.6 | 750 | COc1cc(C(=O)NC2CCN(C)CC2)ccc1Nc1ncc2c(n1)N(C1CCCCC1)[C@H](C)C(=O)N2C | –
421 | 25.2 | 978 | COc1cc(C(=O)NC2CCN(C)CC2)ccc1Nc1ncc2c(n1)N(C(C)C)[C@H](C)C(=O)N2C | –
186 | 4 | – | CC[C@@H]1C(=O)N(C)c2cnc(Nc3ccc(C(=O)NC4CCN(C)CC4)cc3OC)nc2N1C(C)C | –
> 10000 | 2620 | – | CC[C@@H]1C(=O)Nc2cnc(Nc3ccc(C(=O)NC4CCN(C)CC4)cc3OC)nc2N1C(C)C | Ratio IC50 (Homo sapiens): > 250
183 | 27 | 558 | COc1cc(C(=O)NCCc2ccccc2)ccc1Nc1ncc2c(n1)N(C1CCCC1)[C@H](C)C(=O)N2C | –
84 | 1.1 | 342 | COc1cc(C(=O)NC2CCN(C)CC2)ccc1Nc1ncc2c(n1)N(C1CCCC1)[C@H](C)C(=O)N2C | Activity [4]: 0.3 to 0.5%; Activity [5]: 0.3 to 0.5%; Activity [6]: 12%; Activity [7]: 0.3 to 0.5%
6630 | 54.1 | 26000 | COc1cc(C(=O)NC2CCN(C)CC2)ccc1Nc1ncc2c(n1)N(C1CCCC1)CC(=O)N2C | –
253 | 457 | 933 | COC(=O)c1ccc(Nc2ncc3c(n2)N(C2CCCC2)[C@H](C)C(=O)N3C)c(OC2CCCC2)c1 | –
59 | 127 | 245 | C[C@H]1C(=O)N(C)c2cnc(Nc3ccc(C(=O)NC4CCN(C)CC4)cc3OC3CCCC3)nc2N1C1CCCC1 | –
28 | 40 | 102 | C[C@@H]1C(=O)N(C)c2cnc(Nc3ccc(C(=O)NC4CCN(C)CC4)cc3OC3CCCC3)nc2N1C1CCCC1 | Activity (MOLM-13): Active
2580 | 9.9 | 8470 | CCC[C@@H]1C(=O)N(C)c2cnc(Nc3ccc(C(=O)NC4CCN(C)CC4)cc3OC)nc2N1C1CCCC1 | Ratio IC50 (Homo sapiens): > 250
109 | 9 | 560 | COc1cc(C(=O)NC2CCNCC2)ccc1Nc1ncc2c(n1)N(C1CCCC1)[C@H](C)C(=O)N2C | –
107 | 160 | 378 | COc1cc(C(=O)NC2CCCCC2)ccc1Nc1ncc2c(n1)N(C1CCCC1)[C@H](C)C(=O)N2C | –
107 | 8.7 | 229 | COc1cc(C(=O)NC2CCN(C)CC2)ccc1Nc1ncc2c(n1)N(C1CCCC1)[C@@H](C)C(=O)N2C | –
> 10000 | 37.2 | – | CC[C@@H]1C(=O)Nc2cnc(Nc3ccc(C(=O)NC4CCN(C)CC4)cc3OC)nc2N1C1CCCCC1 | Ratio IC50 (Homo sapiens): > 250
41900 | 218 | – | COc1cc(C(=O)NC2CCN(C)CC2)ccc1Nc1ncc2c(n1)N(C(C)C)[C@H](CC(C)C)C(=O)N2C | –
94 | 95 | 369 | COc1cc(C(=O)N2CCCCC2)ccc1Nc1ncc2c(n1)N(C1CCCC1)[C@H](C)C(=O)N2C | –
104 | 21 | 392 | COc1cc(C(=O)NCCN(C)C)ccc1Nc1ncc2c(n1)N(C1CCCC1)[C@H](C)C(=O)N2C | –
650 | 4 | – | CC[C@@H]1C(=O)N(C)c2cnc(Nc3ccc(C(=O)NC4CCN(C)CC4)cc3OC)nc2N1C1CCCCC1 | –
> 50000 | 322 | > 50000 | COc1cc(C(=O)NC2CCN(C)CC2)ccc1Nc1ncc2c(n1)N(C1CCOCC1)[C@H](CC(C)C)C(=O)N2C | –

Source: ChEMBL document CHEMBL4196154, “Structure-Guided Design and Development of Potent and Selective Dual Bromodomain 4 (BRD4)/Polo-like Kinase 1 (PLK1) Inhibitors” (J Med Chem, 2018)
